Compound activity (PubChem)
TAAR1 antag – antagonists of human TAAR1. Q96RJ0. CHO RD-HGA16 TAAR1, Fluo-8 calcium fluorescence, antagonist. inhibition, % at 3 µM. 1.5% of 360,000 active;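 active = inhibition above a per-plate cutoff, the mean inhibition of test compounds on that plate plus 3 SD, cut at about 49% in these data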
Target sequence (Q96RJ0 whole entry, looked up): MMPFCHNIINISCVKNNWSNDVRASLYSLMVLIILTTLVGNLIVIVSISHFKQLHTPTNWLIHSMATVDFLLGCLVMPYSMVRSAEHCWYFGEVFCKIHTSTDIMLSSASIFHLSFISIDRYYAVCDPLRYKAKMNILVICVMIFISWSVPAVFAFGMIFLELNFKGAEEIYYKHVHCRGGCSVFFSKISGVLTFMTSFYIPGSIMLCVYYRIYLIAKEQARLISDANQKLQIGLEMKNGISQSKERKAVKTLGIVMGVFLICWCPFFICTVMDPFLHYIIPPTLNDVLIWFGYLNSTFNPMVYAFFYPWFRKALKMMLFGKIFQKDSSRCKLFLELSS
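test system = CHO RD-HGA16 cells bearing hTAAR1 | replication = singlicate | controls = DMSO-only wells and EC80 β-PEA-stimulated wells | reagent = EC80 β-phenethylamine stimulus | read-out basis = percent inhibition of PEA-evoked calcium signal, max/basal emission ratio | schedule = seeding 17-24 h prior, 75-min 37 °C, 30-min RT dye loading | signal = kinetic Fluo-8 calcium fluorescence measurement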
TAAR1 ag – human TAAR1 agonism | Q96RJ0 | CHO RD-HGA16 TAAR1, Fluo-8 calcium fluorescence; vehicle wells 0%, saturating PEA agonist 100% | activation, % at 3 µM | 0.99% of 360,000 active;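 active = activation above the mean activation of all test compounds in the run plus 3 SD, cut at about 38% in these data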
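Test system: RD-HGA16 (CHO) cells co-expressing Gα16 and hTAAR1; dosing: one-point dosing at 3 µM (nominal); timing: 17-24 h seeding, 75 min 37 °C dye, 30 min RT; signal: kinetic Fluo-8 calcium fluorescence; read-out basis: % activation relative to PEA EC100 response; controls: DMSO and PEA EC100; replicates: n 1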
OX1R antag-1 – OX1R (human) antagonism. AID 485270. O43613. OX1R-expressing cells, FRET antagonist read-out. 1.8% of 330,000 active. inhibition, % at 6.6 µM; in the data active = inhibition mostly above about 38%, no sharp cut-off; inactive = mostly below about 40%
Target sequence (O43613 whole entry, looked up): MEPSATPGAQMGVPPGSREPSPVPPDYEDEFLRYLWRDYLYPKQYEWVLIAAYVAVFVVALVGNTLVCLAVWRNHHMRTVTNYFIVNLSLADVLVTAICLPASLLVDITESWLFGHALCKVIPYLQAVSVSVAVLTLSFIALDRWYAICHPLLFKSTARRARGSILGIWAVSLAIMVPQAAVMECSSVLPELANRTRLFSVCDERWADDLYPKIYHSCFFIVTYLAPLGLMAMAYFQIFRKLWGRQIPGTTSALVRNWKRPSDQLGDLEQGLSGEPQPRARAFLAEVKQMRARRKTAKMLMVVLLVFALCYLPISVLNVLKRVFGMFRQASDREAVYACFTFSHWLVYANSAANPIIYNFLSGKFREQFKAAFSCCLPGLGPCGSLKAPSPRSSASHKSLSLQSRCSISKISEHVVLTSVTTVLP
GalR3 antag – blocks the human galanin receptor 3 | O60755 | inhibition, % at 3 µM | 0.44% of 360,000 active | HEK293 GalR3-CNG cAMP membrane potential fluorescence; galR3 body fused to GalR1 C-terminus | AID 651719;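 active = inhibition above the screen-wide average plus 3 SD, cut at about 13% in these data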;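 also: forskolin and galanin both at EC90 stimulate the cells; cAMP rise reported by CNG channel membrane potential dye signal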
OX1R antag-2 – antagonists of human orexin 1 receptor | O43613 | CHO/OX1R cells, Fluo-8 calcium fluorescence, orexin A | inhibition, % at 5 µM | 0.43% of 330,000 active | AID 434989;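 active = inhibition above its plate's threshold, mean inhibition of all tested compounds on the plate plus 3 SD, cut at about 37% in these data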
CHO parental Ca – counter-screen for OX1R antagonists: effect in parental CHO cells; parental CHO-K1, ATP-induced calcium, Fluo-8 fluorescence; AID 463079; inhibition, % at 5.6 µM; 0.63% of 330,000 active;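 active = inhibition above that plate's mean sample inhibition plus 3 SD, cut at about 26% in these data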
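test system = CHO parental line | reagent = ATP stimulus | measured by = intracellular calcium via Fluo-8 no-wash fluorescent dye | control set = ATP and no-ATP DMSO wells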
Each line names hits and unclear results; the compound was inactive in the other large screens. Most compounds without a hit are left out; they make up all but 4.3% or so of the library.

COc1ccc2[nH]c3c(N4CCc5ccccc5C4)ncnc3c2c1	none
COc1cc(C(C)=O)ccc1OCC(=O)Nc1ccccc1N1CCCC1	none
Cc1ccc(CCNC(=O)C2CC(c3ccccc3[N+](=O)[O-])=NO2)cc1 (stereo not drawn)	none
O=C(Oc1c(Br)cc([N+](=O)[O-])cc1Br)c1cccnc1	OX1R antag-1 52.7
CCNC(=O)CON=C1c2ccccc2-c2ccccc21	none
Nc1ccccc1SC1CC(=O)N(c2ccc(Cl)c(Cl)c2)C1=O (stereo not drawn)	TAAR1 antag 59, CHO parental Ca 34
CC(C)=CCc1c(O)ccc(C(=O)Cc2ccccc2)c1O	TAAR1 ag 40
O=C(NCC1CCCN1S(=O)(=O)c1cccs1)c1cccc([N+](=O)[O-])c1 (stereo not drawn)	OX1R antag-1 55.2
CCCNC(=O)C1(C)CCCN(C(=O)c2ccc3snnc3c2)C1 (stereo not drawn)	none (no result: OX1R antag-1, OX1R antag-2, CHO parental Ca)
O=C(O)/C=C/C(=O)Nc1ccc(C(=O)c2ccccc2)cc1	none
NC(=O)c1ncn([C@@H]2O[C@H](CNCc3ccc(OCC(=O)Nc4ccccn4)cc3)[C@@H](O)[C@H]2O)n1	none (no result: OX1R antag-1, OX1R antag-2, CHO parental Ca)
CCN1CCN(C(=O)C2CCCN(S(=O)(=O)c3cccc4nsnc34)C2)CC1 (stereo not drawn)	OX1R antag-1 51.6
N#C/C(=C/c1ccc(N2CCOCC2)o1)C(=O)NC1CCCCC1	none
CN=C1S/C(=C\c2ccc(SC)cc2)C(=O)N1C	none
O=C(Nc1cccc(C(F)(F)F)c1)c1ccc(Cn2cc(Br)cn2)o1	TAAR1 antag 53.6, TAAR1 ag 56.9
CS(=O)(=O)Nc1cccc(C2=NN(C(=O)c3ccccc3)C(c3cccs3)C2)c1 (stereo not drawn)	none
CCOC(=O)CC1C(=O)NCCN1c1nc2ccc(C)cn2c(=O)c1/C=C1\SC(=S)N(CC(C)C)C1=O (stereo not drawn)	OX1R antag-2 49.4, CHO parental Ca 27.1 (no result: TAAR1 antag, TAAR1 ag, GalR3 antag)
COc1c(O)cc2c(c1O)[C@@H]1O[C@H](CO)[C@@H](O)[C@H](O)[C@H]1OC2=O	none
COc1cc(OC)c(N(C)S(=O)(=O)c2cccc(C(=O)OCC(=O)NCc3ccco3)c2)cc1Cl	TAAR1 antag 51
COc1ccc(CCNC(=O)CC2Nc3cc(C)c(C)cc3NC2=O)cc1OC (stereo not drawn)	none
CCOC(=O)C1CCN(C(=O)c2ccc3c(c2)OCO3)CC1	CHO parental Ca 57.0
COc1ccc(N=C2Sc3ccccc3[C@@H]3C[C@H]4[C@H](CON4C)CN23)c(OC)c1	none (no result: OX1R antag-1, OX1R antag-2, CHO parental Ca)
CN1CCN(c2cc(-c3ccc4ccccc4c3)nc3ccnn23)CC1	none (no result: OX1R antag-1, OX1R antag-2, CHO parental Ca)
CCOC(=O)Cc1csc(NC(=O)C(C)c2ccc([N+](=O)[O-])cc2)n1 (stereo not drawn)	TAAR1 ag 49.7
Cc1ccc([N+](=O)[O-])c(C(=O)N/N=C/c2cccnc2)c1	OX1R antag-1 42
O=C(/C=C/c1cccc([N+](=O)[O-])c1)NCc1cccnc1	OX1R antag-1 72.2
C[C@]12Cc3ccccc3C1CC1=N[C@@H](c3ccccn3)O[C@@]13C[C@@H]2C(=O)N3C1CCN(Cc2ccccc2)CC1 (stereo partly drawn)	none (no result: OX1R antag-1, OX1R antag-2, CHO parental Ca)
CCCCOc1ncnc2c1[nH]c1ccccc12	OX1R antag-1 73
CN(C)c1ccc(NC(=O)Nc2ccc3snnc3c2)cc1	TAAR1 antag 57.9
O=C1Nc2ccc(Br)cc2/C1=C/C1CC=CCC1 (stereo not drawn)	CHO parental Ca 32.7
O=C(NC1CC1)c1ccc(-c2cnc3cccnn23)cc1	none (no result: OX1R antag-1, OX1R antag-2, CHO parental Ca)
CN(Cc1ccc(F)cc1)C(=O)c1ccc(NC(=O)CC2SC(N3CCCC3)=NC2=O)cc1 (stereo not drawn)	none
CC(C)c1ccc(N=c2c([N+](=O)[O-])nn(-c3ccc4c(c3)OCCO4)n2O)cc1	TAAR1 antag 64.3
COc1ccc(CCNCc2csc3nc4ccccc4n23)cc1OC	OX1R antag-1 53
COc1ccc(-c2ccc3c(n2)CCCN3S(=O)(=O)c2ccccc2C)cc1	none (no result: OX1R antag-1, OX1R antag-2, CHO parental Ca)
COc1ccccc1CNC(=O)c1ccc2nc3[nH]c4ccccc4c3nc2c1	OX1R antag-1 47
CCOC(=O)c1cc(C(=O)Nc2ccccc2F)nn1C	none
COc1ccc(-c2csc(NC(=O)c3ccccc3NS(=O)(=O)c3ccc(C)cc3)n2)cc1	OX1R antag-1 43
O=C(CN1C(=O)C(=O)N(C2CCCC2)C1=O)Nc1cc(Cl)ccc1[N+](=O)[O-]	none
COC(=O)c1cc2c(c3c4ccccc4n(S(=O)(=O)c4cccc(C)c4)c13)C(=O)N(C)C2	none (no result: OX1R antag-1, OX1R antag-2, CHO parental Ca)
Oc1ccc(-c2csc(-c3cccnc3)n2)cc1O	none
COC(=O)c1ccccc1NC(=S)NC(=O)COc1ccccc1	none
COc1cccc(N=Nc2ccc3cccnc3c2O)c1	TAAR1 antag 74, OX1R antag-2 53, CHO parental Ca 83
COc1ccc(OC)c(NC(=O)c2ccc(-c3csc(C)n3)cc2)c1	OX1R antag-1 51
O=[N+]([O-])c1ccc(S(=O)(=O)NCCCc2ccccc2)cc1	none
Cc1cc(Br)ccc1NS(=O)(=O)c1c(C)[nH]c(=O)[nH]c1=O	none
CCOc1ccccc1NC(=O)CC1(CC(=O)N2CCOCC2)CCCC1	none (no result: OX1R antag-1, OX1R antag-2, CHO parental Ca)
CCN(C[C@H]1N[C@@](Cc2ccccc2)(C(=O)OC)[C@H]2C(=O)N(Cc3ccccc3)C(=O)[C@@H]12)C(=O)COc1ccccc1	none
O=C(CCC(=O)N1CCN(S(=O)(=O)c2ccc([N+](=O)[O-])cc2)CC1)N1CCOCC1	OX1R antag-1 48.4
Cc1noc(C)c1NC(=O)N(C)C[C@H]1OCc2cnnn2CCCC(=O)N([C@H](C)CO)C[C@@H]1C	none (no result: OX1R antag-1, OX1R antag-2, CHO parental Ca)
CN(C)CCN(C(=O)/C=C/c1cccs1)c1nc2ccc(Br)cc2s1	TAAR1 antag 56.2
CC(C)(C)c1cc[n+](-c2[nH]c(=O)sc2/C=N/N=C(\[O-])c2cccnc2)cc1	OX1R antag-1 58.1
NC(=O)[C@@H]1CCCN1C(=O)[C@H](CCc1ccccc1)NC(=O)[C@H]1O[C@@H](n2cnc3c(N)ncnc32)[C@H](O)[C@@H]1O	none (no result: OX1R antag-1, OX1R antag-2, CHO parental Ca)
CC1(c2ccc(Cl)cc2Cl)NC(=O)N(CC(=O)NC2CCCCC2)C1=O (stereo not drawn)	none
C#CCOc1ccc2ccccc2c1/C=C(/C#N)c1ccc(C(=O)O)cc1	none
